The structures appear in SMILES notation.

Broadly, the IC50 is the concentration at which inhibition is half-maximal. For orientation: ED50 means the midpoint of the dose-response relation.

The subject of test [1] is Rattus norvegicus. Kind of test: Antiinflammatory activity by rat adjuvant arthritis assay at 30 mg/kg peroral administration (uninjected paw at day 16). The note with it: route oral.
Test [2] concerns Rattus norvegicus. As to the kind of experiment: Antiinflammatory activity by rat Carrageenan edema assay at 50 mg/kg peroral administration (3h edema). It is filed as functional. The note with it: route oral. In a few lines:
(§1)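 Groups of six male Sprague-Dawley rats (150-165 g) were dosed po in 0.5% methyl cellulose. One hour later, 0.1 mL of 1% carrageenan was injected subplantar into the right hind paw. Edema was taken as the 3 h paw volume minus the zero-time volume and expressed as percent change versus vehicle; screening dose was 50 mg/kg po.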
(In the carrageenan paw model, swelling and tenderness develop within hours.)

The target in test [3] is T1, Polyunsaturated fatty acid 5-lipoxygenase (Rattus norvegicus) (UniProt P12527).
T1 sequence (whole entry): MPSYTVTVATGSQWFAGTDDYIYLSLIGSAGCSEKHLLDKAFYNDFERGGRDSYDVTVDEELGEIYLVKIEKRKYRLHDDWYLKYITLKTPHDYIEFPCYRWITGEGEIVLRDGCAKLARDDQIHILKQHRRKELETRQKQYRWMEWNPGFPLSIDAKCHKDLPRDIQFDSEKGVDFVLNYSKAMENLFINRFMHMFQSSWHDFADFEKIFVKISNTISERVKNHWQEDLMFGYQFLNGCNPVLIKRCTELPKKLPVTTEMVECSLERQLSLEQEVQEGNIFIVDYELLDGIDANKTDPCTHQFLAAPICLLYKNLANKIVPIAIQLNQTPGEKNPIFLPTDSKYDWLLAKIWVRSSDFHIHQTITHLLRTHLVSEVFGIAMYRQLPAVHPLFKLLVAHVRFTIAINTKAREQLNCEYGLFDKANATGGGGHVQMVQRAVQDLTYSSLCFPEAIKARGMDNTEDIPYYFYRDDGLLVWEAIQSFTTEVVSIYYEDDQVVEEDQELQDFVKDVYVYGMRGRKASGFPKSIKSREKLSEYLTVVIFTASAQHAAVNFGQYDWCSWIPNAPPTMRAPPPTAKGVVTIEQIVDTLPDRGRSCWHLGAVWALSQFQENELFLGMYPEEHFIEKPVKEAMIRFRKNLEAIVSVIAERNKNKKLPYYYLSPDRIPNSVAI
Kind of test: Inhibition of 5-lipoxygenase pathway in rat polymorphonuclear assay, by ability to inhibit formation of LTB4 AT 10 uM.

In test [4] the target is T1, Polyunsaturated fatty acid 5-lipoxygenase (Rattus norvegicus). Kind of test: 5-lipoxygenase Inhibitory activity against rat polymorphonuclear leucocytes using 5-HETE. In a few lines:
(§2)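 Rat polymorphonuclear leucocytes at 10^7 cells/mL in HBSS (Mg2+, Ca2+, 10 mM cysteine) were preincubated with compound, added in DMSO, for 10 min at 37 °C with shaking. Radiolabeled eicosanoids (5-HETE for the 5-LO pathway, TXB2 for the CO pathway) were separated by HPLC and detected with an in-line radioactivity detector. Results are given as percent change at 10 µM or 50 µM.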

Test [5] has the same target.
Test [6] is filed under the species Rattus norvegicus. As to the kind of experiment: Anti-inflammatory activity by rat adjuvant Arthritis assay..
The subject of test [7] is Rattus norvegicus. Kind of test: Anti-inflammatory activity by rat carrageenan edema assay. (3h edema). Format: functional. In a few lines: as §1
The target in test [8] is T1, Polyunsaturated fatty acid 5-lipoxygenase (Rattus norvegicus). This is another data set of the same source.
The target in test [9] is T2, Polyunsaturated fatty acid 5-lipoxygenase (Rattus norvegicus, UniProt P12527).
T2 sequence (P12527 whole entry): T1 sequence (whole entry)
As to the kind of experiment: 5-lipoxygenase inhibitory activity against rat polymorphonuclear leucocytes from female wistar rat, by using LTB4.

Test [10] concerns the target T3, Cyclooxygenase (Rattus norvegicus, UniProt P35355+Q63921).
T3 sequence (P35355 whole entry): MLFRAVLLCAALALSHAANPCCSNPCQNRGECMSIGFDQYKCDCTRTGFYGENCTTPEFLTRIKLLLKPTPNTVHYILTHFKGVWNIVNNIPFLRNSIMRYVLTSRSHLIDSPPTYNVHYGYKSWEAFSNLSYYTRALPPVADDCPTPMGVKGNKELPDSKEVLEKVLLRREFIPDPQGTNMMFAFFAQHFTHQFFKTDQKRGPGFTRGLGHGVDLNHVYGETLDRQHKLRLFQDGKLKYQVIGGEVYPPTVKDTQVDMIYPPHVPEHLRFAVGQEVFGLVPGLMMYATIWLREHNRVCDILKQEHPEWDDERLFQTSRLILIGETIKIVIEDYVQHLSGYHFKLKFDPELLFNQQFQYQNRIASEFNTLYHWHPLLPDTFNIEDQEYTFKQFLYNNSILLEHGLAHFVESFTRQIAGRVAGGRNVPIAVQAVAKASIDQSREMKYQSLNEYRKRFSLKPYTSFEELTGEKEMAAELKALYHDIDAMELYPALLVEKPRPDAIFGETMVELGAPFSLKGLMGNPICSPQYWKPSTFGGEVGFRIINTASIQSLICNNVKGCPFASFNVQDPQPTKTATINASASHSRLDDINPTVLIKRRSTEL
T3 sequence (Q63921 whole entry): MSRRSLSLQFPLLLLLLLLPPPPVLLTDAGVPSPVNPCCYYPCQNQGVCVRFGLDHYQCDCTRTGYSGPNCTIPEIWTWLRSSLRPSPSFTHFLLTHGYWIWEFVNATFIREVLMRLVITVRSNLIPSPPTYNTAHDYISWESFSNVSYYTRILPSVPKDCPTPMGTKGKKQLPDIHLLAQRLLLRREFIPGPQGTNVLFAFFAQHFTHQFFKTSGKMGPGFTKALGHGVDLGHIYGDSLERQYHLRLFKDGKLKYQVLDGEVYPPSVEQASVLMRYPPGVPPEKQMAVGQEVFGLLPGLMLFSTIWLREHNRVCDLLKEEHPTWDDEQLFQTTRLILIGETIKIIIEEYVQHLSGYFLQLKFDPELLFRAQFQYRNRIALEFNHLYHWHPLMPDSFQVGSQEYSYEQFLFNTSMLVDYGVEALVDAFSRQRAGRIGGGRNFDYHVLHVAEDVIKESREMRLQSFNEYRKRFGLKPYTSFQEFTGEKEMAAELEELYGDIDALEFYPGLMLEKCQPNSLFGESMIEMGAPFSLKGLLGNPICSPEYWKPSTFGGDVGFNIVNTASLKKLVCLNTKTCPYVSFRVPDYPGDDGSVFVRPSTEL
As to the kind of experiment: Prostaglandin G/H synthase Inhibitory activity against rat polymorphonuclear leucocytes from female wistar rat, by using TXB2. In a few lines: as §2

The species named for test [11] is Rattus norvegicus. As to the kind of experiment: Anti-inflammatory activity by rat adjuvant Arthritis assay (uninjected paw at day 16).
For test [12], the target named is T2, Polyunsaturated fatty acid 5-lipoxygenase. Kind of test: 5-lipoxygenase inhibitory activity against rat polymorphonuclear leucocytes from female wistar rat, by using 5-HETE. In a few lines: as §2
Test [13] addresses T3, Cyclooxygenase. As to the kind of experiment: Prostaglandin G/H synthase Inhibitory activity against rat polymorphonuclear leucocytes from female wistar rat, by using PGE-2.
Test [14] has as its target T1, Polyunsaturated fatty acid 5-lipoxygenase (Rattus norvegicus). Kind of test: Inhibition of 5-lipoxygenase pathway in rat polymorphonuclear assay (inhibition of 5-HETE formation). In a few lines: as §2
Test [15] concerns Rattus norvegicus. As to the kind of experiment: Anti-inflammatory activity by rat carrageenan edema assay (3h edema). Format: functional. In a few lines: as §1
Test [16] concerns the target T1, Polyunsaturated fatty acid 5-lipoxygenase (Rattus norvegicus). As to the kind of experiment: Inhibition of 5-lipoxygenase pathway was evaluated in rat polymorphonuclear assay by compound (50 uM) ability to inhibit formation of 5-HETE. In a few lines: as §2
The target is the same in test [17]. This is another data set of the same source.
For test [18], the species on record is Rattus norvegicus. As to the kind of experiment: Anti-inflammatory activity by rat acute gastric irritation assay, activity is expressed as Ulcerogenic dose (UD50). Format: functional, Stomach. In a few lines: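 Male Sprague-Dawley rats (190-220 g) were fasted for 18 h, then given compound in 0.5% Tween 80 by gastric intubation at 1 mL/100 g, with groups of 8 scored blind. At 4 h, gastric irritation was scored 0-3: 0 none, 1 redness, 2 ≤5 lesions, 3 >5 lesions. The ulcerogenic dose is the dose at which 50% of rats had at least one lesion.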

Test [19] has as its target Cyclooxygenase (Rattus norvegicus) (UniProt P35355+Q63921).

With `Cc1ccc(C(=O)C2CCCc3c(C)ccnc32)cc1C` (stereo not drawn), the Change with Rattus norvegicus [1] was -28%; in the test with Rattus norvegicus [2] it was -25%; in test [3], -53%; in test [4], -50%.
Turning to `NC1=NN(c2cccc(C(F)(F)F)c2)CC1` [BW-755C], the results for the IC50 in [5] and in test [8] were 11 µM and 10 µM, respectively. In addition, the ED50 is 38 mg/kg in the test listed under Rattus norvegicus [6] and 72 mg/kg in the test with Rattus norvegicus [7].
On to `Cc1ccc(C(O)c2nc3c(cc2C)CCCCC3)cc1` (stereo not drawn), for which the IC50 in [9] is 14 µM; against Cyclooxygenase [10] it was 33 µM; in test [12] it was 27 µM; against Cyclooxygenase [13], > 50 µM. The Change was -49% in the test on Rattus norvegicus [1], -58% in the test on Rattus norvegicus [2], -43% in test [3] and -49% in [14]. The ED50 in the test filed under Rattus norvegicus [11] was found to be 30 mg/kg; in the test on Rattus norvegicus [15], 40 mg/kg.
For `C/C(=C1/CCCc2c(C)ccnc21)c1ccc(C)cc1`, the Change in the test on Rattus norvegicus [1] was 0%; in the test with Rattus norvegicus [2], -15%; in test [3], -18%; in [4], 1%.
In the same order, the values of `Cc1ccnc2c1CCC/C2=C\c1ccncc1` are 3%, -15%, -4% and 9%.
For the compound `Cc1ccc(C(=O)C2CCCc3c(C)ccnc32)cc1` (stereo not drawn), the Change with Rattus norvegicus [1] is 19%; in the test with Rattus norvegicus [2] it was -12%; in test [3] it was -34%; in test [4] it was -41%.
For `COc1cc(/C=C2\CCCc3cc4ccccc4nc32)ccc1OC(C)=O`, the Change is -100% in test [16], 14% with Rattus norvegicus [1] and -39% with Rattus norvegicus [2].
Take `Cc1ccnc2c1CCC/C2=C/c1ccnc2ccccc12`: the Change with Rattus norvegicus [1] is -38%; in the test on Rattus norvegicus [2] it was -36%; in test [3], -23%; in test [4] it was -5%.
For the compound `CC(C)Cc1ccc(C(C)C(=O)O)cc1` (stereo not drawn) [IBUPROFEN], the IC50 in test [17] and in test [5] was > 50 µM each time. For the same compound, the ED50 in the test filed under Rattus norvegicus [6] is 95 mg/kg. In addition, the UD50 in the test listed under Rattus norvegicus [18] was 42 mg/kg.
As for `Cc1ccc(/C=C2\CCCc3cc(C)cnc32)cc1`, the Change in test [16] was -28%; in the test on Rattus norvegicus [1], 17%; in the test on Rattus norvegicus [2], -47%.
Turning to `Cc1cccc(C(=O)C2CCCc3cccnc32)c1` (stereo not drawn), the Change is -16% with Rattus norvegicus [1], -6% in the test with Rattus norvegicus [2], -11% in test [3] and 23% in test [4].
For `COc1cc(/C=C2\CCCc3c(C)ccnc32)ccc1OC(C)=O`, the Change in test [16] was -100%; with Rattus norvegicus [1], 23%; in the test with Rattus norvegicus [2] it was -45%.
Take `Cc1ccnc2c1CCC/C2=C/c1ccncc1`: the Change in the test with Rattus norvegicus [1] was -49%; in the test on Rattus norvegicus [2] it was -17%; in [3] it was -25%; in [4] it was -17%.
Consider `COc1ccc2cc([C@H](C)C(=O)O)ccc2c1`, for which the IC50 in [5] is > 100 µM; in test [19] it was 0.1 µM; in test [8] it was > 100 µM.
Consider `C/C(=C1\CCCc2c(C)ccnc21)c1ccc(C)cc1`, for which the Change with Rattus norvegicus [1] was -14%; with Rattus norvegicus [2] it was -15%; in test [3] it was -22%; in test [4] it was 7%.
In the case of `CC(c1cc2ccccc2s1)N(O)C(N)=O` (stereo not drawn), the values for the half-inhibitory concentration (IC50) in test [5], in [19] and in test [8] were 0.4 µM, 16 µM and 0.3 µM, respectively.
`Cc1cnc2c(c1)CCCC2S(=O)(=O)c1ccccc1` (stereo not drawn): the Change was -2% with Rattus norvegicus [1], -22% in the test with Rattus norvegicus [2], 6% in [3] and 0% in test [14].
In the case of `Cc1ccc(S(=O)(=O)NC2CCCc3cc(C)cnc32)cc1` (stereo not drawn), the Change with Rattus norvegicus [1] was 77%; in the test on Rattus norvegicus [2] it was -33%; in [3], 2%; in test [4], -16%.
Consider `Cc1cnc2c(c1)CCCC2Sc1ccccc1` (stereo not drawn), for which the Change in the test on Rattus norvegicus [1] was -27%; with Rattus norvegicus [2] it was -21%; in test [3], -39%; in [4], -50%.
On to `Cc1ccc(/C=C2\c3ncc(C)cc3CCC2(C)C)cc1`, for which the Change was 8% in the test with Rattus norvegicus [1], -48% with Rattus norvegicus [2], 86% in test [3] and 97% in [4].
Turning to `Cc1ccc(C(C)(O)c2nc3c(cc2C)CCCCC3)cc1` (stereo not drawn), the Change with Rattus norvegicus [1] was -4%; in the test on Rattus norvegicus [2] it was 2.5%; in [3] it was -13%; in test [14], -14%.
Take `Cc1ccc(C(O)c2nc3c(cc2C)CCCC3)cc1` (stereo not drawn): the Change was -34% with Rattus norvegicus [1], -12.5% in the test with Rattus norvegicus [2], -23% in test [3] and -44% in test [14].
Consider `Cc1ccc([C@@H](O)[C@@H]2CCCc3cc(C)cnc32)cc1`, for which the Change in the test on Rattus norvegicus [1] was -3%; in the test on Rattus norvegicus [2], -15%; in test [3], -11%; in test [14], -27%.

These data come from ChEMBL document CHEMBL1128308, “Synthesis and antiinflammatory activity of certain 5,6,7,8-tetrahydroquinolines and related compounds” (J Med Chem, 1995).
